The record followed here is PubChem BioAssay.

Test [1] in a line: S. cerevisiae growth inhibition in permissive medium (OD615), pilot counter-assay for S. cerevisiae lifespan shortening project, permissive growth control (AID 705;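 active means growth inhibition above 25% in both replicates, a cutoff set 3 SD above the mean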). To be noted: OD615, 24 h, at 10 µM, active compounds read high. In short, it runs like this: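 assay system = Saccharomyces cerevisiae strain carrying genetically modified DeaD replicative-lifespan system | technique = absorbance (optical density) at 615 nm | buffer or medium = permissive raffinose/galactose medium | timing = cells pre-grown 4 h, then 24 h compound exposure, 30 °C humidified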

Test [2] can be described thus: S. cerevisiae growth inhibition in restrictive medium, OD615, pilot screen, restrictive growth control, yeast lifespan reduction project (AID 706;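 active means growth inhibition above a set limit, 3 SD over mean compound inhibition, in both replicates, cut at about 43% in these data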;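 further: modified DeaD lifespan yeast strain shifted to restrictive glucose medium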). Conditions: OD615, 48 h, at 10 µM, active compounds read high. In short, it runs like this:
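System: modified S. cerevisiae. Buffer or medium: CSMM-D glucose medium. Incubation: 4 h pre-growth plus 48 h compound exposure, 30 °C. Detection: absorbance (optical density) measured at 615 nm.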

Test [3] is described as follows: doxorubicin toxicity protection in MRP-1 cells – H69AR cells, CellTiter-Glo, duplicate, MRP-1 activator project, pilot screen (AID 807).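 Further: compound pretreatment 18-22 h then 72 h combined with doxorubicin; 0% = doxorubicin alone and 100% = vehicle without doxorubicin.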 Conditions: H69AR viability with doxorubicin, CellTiter-Glo luminescence; at 10 µM; active compounds read high. On the technique in general: ATP-based viability assays read luminescence as a measure of living cells.
Test [4] is described as follows: viability of HCT116 without oncogenic beta-catenin – human colon tumor cells, pilot screen (AID 823;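 active means cell viability at or below a set limit in both duplicate runs, the limit being the all-compound median minus 4 SD, cut at about 23% in these data, passing the limit was not always enough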;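 further: 0% = wells killed by 20 µM Hyamine and 100% = untreated DMSO cell wells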). To be noted: HCT116 beta-catenin knockout viability, CellTiter-Glo, 60 h; at 10 µM; active compounds read low.
The nature of test [5]: viability of PTEN-null HCT116 cells – cell-based, HCT116 clonal line, CellTiter-Glo, pilot screen (AID 824;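 active means viability at or below 27.92% in each of two runs, the all-compound median minus 4 SD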;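 further: 0% = 20 µM Hyamine control and 100% = vehicle cell control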). Conditions: HCT116 PTEN-deleted viability, 60 h, at 10 µM, active compounds read low.
A short description of test [6]: RAM pathway blockade in budding yeast – dse1pr::URA3 reporter, 5-FOA selection, pilot screen (AID 869;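 active means inhibition over a set limit, the all-compound mean plus 3 SD, in both replicate runs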;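 further: 0% = DMSO wells with no growth and 100% = 10 µM 1-NA-PP1 with full growth; RAM network block rescues cells from 5-FOA so hits raise OD615 growth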). Conditions: S. cerevisiae dse1pr::URA3 5-FOA growth, OD615, 2 d; at 10 µM; active compounds read high; strain carries analog-sensitive mutant Cbk1 kinase.
Test [7] in a line: RAM signaling pathway blockade in yeast – S. cerevisiae, Pdr1DBD-CYC8 efflux-inhibited sensitized strain, primary screen (AID 1298;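 active means RAM network inhibition above 8.4% in each of two replicates, 3 SD over the compound average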;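 further: 0% = DMSO untreated cells without growth and 100% = 10 µM 1-NA-PP1 full growth; higher means more yeast growth rescued from 5-FOA killing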). To be noted: S. cerevisiae cbk1-as DSE1-URA3 strain, 5-FOA growth OD615, 2 d; at 50 µM; active compounds read high.

A number with no mark means an inactive call. Records with an inconclusive call do not appear. Activity calls are given as the source filed them.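 How the source made its calls, unless noted: active means viability increase at or above a cutoff of the median across tested compounds plus 3 SD (cut at about 8.5% in these data, passing the limit was not always enough); inconclusive means some gains above the cutoff, reason not given; inactive means the rest.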

Broadly, the viability is a read-out of living cells in per cent, often relative to untreated cells. As usually defined, the inhibition is the relative decrease from the control value, in per cent. For the compound `O=C1Nc2ccccc2C(O)(C(=O)NC2CC2)N1c1ccc(Cl)c(Cl)c1` (stereo unspecified), the growth inhibition was -1.51% in test [1] and -1.06% in test [2]. Further, in test [3], the viability increase is -4.14%. For the same compound, the viability in test [4] was 92.5%; in test [5] it was 95%. The inhibition in test [6] was 1.22%. The RAM network inhibition in test [7] was 3.99%.

As to `COc1ccc(S(=O)(=O)N2CCC(C(N)=O)CC2)cc1`, the growth inhibition is 6.47% in test [1] and -3.14% in test [2]. Further, the viability increase in test [3] was 0.89%. The viability was 106% in test [4] and 102% in test [5]. For the same compound, in test [6], the inhibition is 3.44%. Besides, the RAM network inhibition in test [7] was 4.25%.

Take `O=C(Nc1ccncc1)c1ccccc1F`: the growth inhibition was -0.355% in test [1] and 0.36% in test [2]. Further, the viability increase in test [3] is -3.04%. Moreover, the figures for the viability in test [4] and in test [5] were 94.3% and 98%, respectively. Moreover, in test [6], the inhibition was 1.06%. Also, the RAM network inhibition in test [7] was 0.96%.

Consider `CC(=O)Nc1ccc(S(=O)(=O)NCc2ccc3c(c2)cc(C)n3C)cc1`, for which the growth inhibition in test [1] is 8.2%; in test [2], 10.1%. The viability increase in test [3] was 0.21%. Besides, the figures for the viability in test [4] and in test [5] were 101% and 99.2%, respectively. Further, the inhibition in test [6] was 3.49%. Moreover, the RAM network inhibition in test [7] was 2.12%.

Turning to `COc1ccc(OC)c(C2C(C(N)=O)=C(C)Nc3nc(CCCO)nn32)c1` (stereo unspecified), the growth inhibition is -12.9% in test [1] and -20.6% in test [2]. The viability increase in test [3] was 0.09%. Further, the viability in test [4] was 97.3%; in test [5] it was 95.6%. Further, the inhibition in test [6] is 1.61%. In test [7], the RAM network inhibition was 5.21%.

On to `Cc1ccc2oc(=O)c3cnn(CC(=O)Nc4ccccc4N4CCN(C)CC4)c3c2c1`, for which the growth inhibition in test [1] was 0.52%; in test [2] it was -25.3%. For the same compound, the viability increase in test [3] is -6.16%. The viability in test [4] was 8.9% (active); in test [5], 6.03% (active). Moreover, the inhibition in test [6] is -0.415%. In addition, the RAM network inhibition in test [7] was -0.65%.

Regarding `O=C(Nc1nccs1)c1cc(S(=O)(=O)N2CCCCC2)ccc1Cl`, the growth inhibition is -6.76% in test [1] and -16.1% in test [2]. For the same compound, the viability increase in test [3] was 0.46%. In addition, the values for the viability in test [4] and in test [5] were 99.7% and 88.6%, respectively. Besides, the inhibition in test [6] is 1.89%. Moreover, the RAM network inhibition in test [7] is 4.88%.

Regarding `CCCCn1c(=NC(=O)c2cccnc2)c(C(=O)OCC)cc2c(=O)n3ccccc3nc21`, the growth inhibition in test [1] is -19.8%; in test [2] it was -15%. Moreover, in test [3], the viability increase is -4.72%. Also, the viability in test [4] was 84.2%; in test [5], 88.1%. Further, in test [6], the inhibition is 0.685%. Moreover, the RAM network inhibition in test [7] was 7.68%.

Turning to `CN(CP(=O)(O)C(O)c1ccccc1)S(C)(=O)=O` (stereo unspecified), the values for the growth inhibition in test [1] and in test [2] were -4.82% and -6.66%, respectively. Moreover, in test [3], the viability increase is 0.16%. Besides, the viability in test [4] was 94.2%; in test [5] it was 93.4%. Besides, in test [6], the inhibition was 1.1%. The RAM network inhibition in test [7] is 1.86%.

For `COc1ccc(NC(=O)c2cnn3c(C(F)(F)F)cc(-c4ccco4)nc23)cc1OC`, the growth inhibition in test [1] is -11.5%; in test [2] it was -12.4%. Also, the viability increase in test [3] was -0.73%. In addition, the viability in test [4] is 96.5%; in test [5], 93%. The inhibition in test [6] is 1.89%. The RAM network inhibition in test [7] is 2.09%.

For `Cc1nnc(SCCn2c(N3CCCC(C)C3)nc3c2c(=O)n(C)c(=O)n3C)s1` (stereo unspecified), the growth inhibition was -11.4% in test [1] and -13.6% in test [2]. Besides, the viability increase in test [3] is -3.23%. Further, the viability in test [4] is 94.2%; in test [5], 97.2%. The inhibition in test [6] is 2.31%. Besides, in test [7], the RAM network inhibition was 1.84%.

Take `Cn1c(=O)c2cc(S(=O)(=O)NC(Cc3ccccc3)C(=O)NCc3ccco3)ccc2n(C)c1=O` (stereo unspecified): the growth inhibition was -16.4% in test [1] and -11.4% in test [2]. Further, the viability increase in test [3] was -4.79%. Further, the viability in test [4] is 101%; in test [5], 92%. In addition, the inhibition in test [6] was 2.81%. Moreover, in test [7], the RAM network inhibition was 4.39%.

Turning to `COc1ccccc1NC(=O)c1ccc(S(=O)(=O)N2CCCC2)cc1`, the values for the growth inhibition in test [1] and in test [2] were -5.88% and -5.9%, respectively. In test [3], the viability increase was 0.68%. For the same compound, the viability in test [4] was 114%; in test [5] it was 94.9%. Further, in test [6], the inhibition was 2.33%. In test [7], the RAM network inhibition was 2.32%.

For `Cc1cccc(N2CCN(c3nc4ccc(Cl)cc4n4cnnc34)CC2)c1C`, the growth inhibition was -17.7% in test [1] and -14.7% in test [2]. In addition, in test [3], the viability increase is -8.78%. Also, the figures for the viability in test [4] and in test [5] were 2.03% (active) and 1.75% (active), respectively. Also, in test [6], the inhibition was -0.44%. The RAM network inhibition in test [7] is -0.95%.

As to `CSCCC(NC(=O)c1c(C)oc2c1CCCC2)C(=O)O` (stereo unspecified), the figures for the growth inhibition in test [1] and in test [2] were -2.84% and -12.1%, respectively. Moreover, the viability increase in test [3] is -0.78%. The results for the viability in test [4] and in test [5] were 98.5% and 95.9%, respectively. In addition, the inhibition in test [6] was 1.46%. In addition, the RAM network inhibition in test [7] was 0.21%.

`CC(=O)c1c(C)nc2ccc(Br)cc2c1C(=O)O`: the figures for the growth inhibition in test [1] and in test [2] were -10.2% and 8.3%, respectively. For the same compound, in test [3], the viability increase is -1.9%. Further, the viability in test [4] was 98.2%; in test [5], 97.4%. Moreover, the inhibition in test [6] was 1.79%. Also, the RAM network inhibition in test [7] is 1.15%.

In the case of `CCOC(=O)N1CCN(CC(=O)Nc2ccc(C)cc2)CC1`, the growth inhibition in test [1] is -4.43%; in test [2], 4.79%. Besides, the viability increase in test [3] was -3.03%. Moreover, the viability in test [4] is 98.3%; in test [5] it was 100%. For the same compound, in test [6], the inhibition was 1.11%. In test [7], the RAM network inhibition was -0.15%.

As to `CCOC(=O)c1cccc(NC(=O)CNC(=O)C2CCCCC2)c1`, the growth inhibition was 3.97% in test [1] and 2.92% in test [2]. Further, the viability increase in test [3] is -0.32%. Also, the viability is 96.1% in test [4] and 99.2% in test [5]. Moreover, the inhibition in test [6] is 0.655%. Further, the RAM network inhibition in test [7] was -0.72%.
